Test results reported in article PMC7966865 (Molecular Metabolism, 2021).

Key:
[1] = tested on: normal C57 mice / control mice (Foxo1 flox/flox); assay: Pyruvate tolerance test; format: in vivo, mouse
[2] = tested on: endogenous FOXO1 target gene expression (G6pc, Pck1, Foxo1 mRNA) in primary hepatocytes; assay: cAMP/Dex-induced gene expression; format: cell-based; settings: primary mouse hepatocytes, insulin 100 nM, 6 h; for cAMP/Dex-induced G6pc mRNA expression / cAMP/Dex-induced Pck1 mRNA expression: FOXO1 inhibitors 10 μM; for effect on Foxo1 mRNA levels: cAMP + Dex, compound 10 10 μM
In short: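 Hepatocytes from 8–10-week-old male C57/BL6 mice, plated on collagen at 200,000 cells/well, recovered 4–5 h, then serum-reduced (1% FBS M199, G418) 15–16 h. Stimulation: cAMP 100 μM + dexamethasone 1 μM, with test compound (10 μM, or 10 nM–10 μM). q-RT-PCR normalized to Ppia. For IC50: 0% = unstimulated, 100% = cAMP + Dex; 3–6 wells/concentration; 4 experiments pooled; 4-parameter fit.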

[3] = tested on: liver-specific Foxo1 knockout (LKO) mice; assay: Pyruvate tolerance test; format: in vivo, mouse; settings: three doses
In short: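 Liver-specific Foxo1 knockout mice (Albumin-Cre; Foxo1 flox/flox), male and female, were randomized by body weight and fed glucose. They received three oral doses of test compound at 10 ml/kg (8 am, 5 pm, 8 am), at 16 mg/kg in Optiform Select #8 or 30 mg/kg in 5% DMSO/95% PEG-400. After fasting, they were given sodium pyruvate 2 g/kg i.p. in saline. Tail glucose was read at 0–120 min. N = 7–15; tested once.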

Cell viability = format: cell-based; settings: human
In short: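 HEK293 cells were seeded overnight in EMEM with 1% FBS and then transfected for reporter assays. Test compound was added right after transfection as a 10-point half-log dilution in duplicate, at 0.5% final DMSO. After 24 h at 37 °C, medium taken off the cells was assayed for lactate dehydrogenase activity by LDH-Glo luminescence. At least two independent experiments were run.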

db/db mice = assay: Chronic study in db/db mice; format: in vivo, mouse; settings: for ALT / AST: 6-h-fasted plasma; for hepatic histology (H&E): after 10 days of treatment; for glucose levels during ITT: day 9, i.p. insulin 0.75U/kg, all time points; for HOMA-IR index (worsening of insulin resistance over the study) / HOMA-β: calculated from fasting glucose and insulin
In short: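 Male db/db mice (C57BL/6J background), 6–7 weeks old, were acclimated for 2 weeks and randomized by weight and glucose. They received vehicle, test compound or rosiglitazone (10 mg/kg in 0.5% methylcellulose) orally for 10 days. Body weight was recorded each morning before dosing. 6-h-fasted glucose and ELISA insulin on days 0, 5 and 10 gave HOMA-IR and HOMA-β. Fasted plasma ALT/AST were measured colorimetrically. N = 6–8.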

[4] = tested on: STZ-induced diabetic mice; assay: Chronic study in streptozotocin; format: in vivo, mouse
In short: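 Male C57BL/6J mice received STZ 50 mg/kg i.p. in citrate buffer pH 4.5 for 5 days, until glucose reached 300–450 mg/dL, then were randomized. Human recombinant FGF21 was given s.c. at 0.45 mg/kg daily from day 1. Test compound in Solutol HS-15:saline (5:95) was given p.o. at 32 mg/kg/dose twice daily from day 4. Readings: 6-h-fasted plasma TG (colorimetric), body weight change day 10 vs day 0, and day-11 perigonadal fat weight. N = 5–6.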

pCMV-Rluc = assay: Non-specific activity: constitutive pCMV-Rluc reporter in HEK293 cells; format: cell-based; settings: Homo sapiens, HEK293, read-out: Non-specific activities pCMV-Rluc IC50
In short: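 HEK293 cells in EMEM with 1% FBS were co-transfected with IRE-firefly luciferase, constitutive CMV-Renilla luciferase and a forkhead factor or RFP control plasmid. Test compound was added immediately as a 10-point half-log series in duplicate, at 0.5% final DMSO. After 24 h, lysates were read by Dual-Glo luciferase. Relative IC50 came from a four-parameter fit, with at least two independent experiments.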

pGK-FFluc = assay: Non-specific activity: constitutive pGK-FFluc reporter in HEK293 cells; format: cell-based; settings: Homo sapiens, HEK293, read-out: Non-specific activities pGK-FFluc IC50
In short: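 In the wild-type FOXO1 format, HEK293 cells in EMEM with 1% FBS were co-transfected with IRE-NanoLuc, constitutive pGK-firefly luciferase and the FOXO1-WT plasmid. Test compound was dosed right after transfection as a 10-point half-log series in duplicate, at 0.5% final DMSO. After 24 h, lysates were read by Nano-Glo Dual-Luciferase. Relative IC50 came from a four-parameter fit, with at least two experiments.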

Mouse PK = format: in vivo
In short: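 Male ICR mice (N = 3 per route) were dosed with test compound in Solutol HS-15:saline (5:95 v/v), i.v. at 1 mg/kg or p.o. at 10 mg/kg. Blood was sampled at 0.083–24 h (8 time points) and processed to plasma. Plasma levels were measured by LC-MS/MS and used to calculate PK parameters.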

[5] = male, ICR, mouse, plasma, iv, 1 mg/kg
[6] = male, ICR, mouse, plasma, po, 10 mg/kg

CCn1cc(C(=O)O)c(=O)c2c(N)c(F)c(NC3CCCCC3)cc21 [AS1842856, reference compound]
glucose excursion during PTT ([1]; 4-h-fasted mice, higher dose level (30 or 100 mg/kg/dose tested) p.o.): significantly lowered glucose excursion | glucose levels during PTT ([1]; overnight-fasted C57 mice and control mice, 30 mg/kg p.o., three doses): able to reduce glucose levels | cAMP/Dex-induced G6pc mRNA expression [2]: significantly suppressed | cAMP/Dex-induced Pck1 mRNA expression [2]: significantly suppressed | glucose levels during PTT ([3]; liver Foxo1 knockouts, 30 mg/kg/dose p.o.): reduced glucose levels

CN1CCN(c2ccc(C(=O)Nc3cc(-c4nc5ccccc5[nH]4)n[nH]3)cc2)CC1 [Compound 10, N-[3-(1H-1,3-benzodiazol-2-yl)-1H-pyrazol-5-yl]-4-(4-methylpiperazin-1-yl)benzamide]
glucose lowering during PTT ([1]; normal C57 mice fasted overnight (16 h), 16 mg/kg p.o., three doses): ineffective at lowering glucose | CC50 at 24 h (Cell viability): > 24 µM | reduced food intake (trend) (db/db mice; db/db mice, follow-up study, vs vehicle): 12% | plasma TG (db/db mice; male db/db mice, 6-h-fasted): no significant effects | plasma total cholesterol (TC) (db/db mice; male db/db mice, 6-h-fasted): no significant effects | ALT (db/db mice; male db/db mice): not affected | AST (db/db mice; male db/db mice): not affected | hepatic histology (H&E) (db/db mice; male db/db mice): no apparent effect | glucose levels during ITT (db/db mice; male db/db mice): significantly reduced glucose levels | blood glucose (db/db mice; male db/db mice, p.o. twice daily, ten days): reduced blood glucose to an extent similar to the PPARγ agonist rosiglitazone | weight loss (trend) (db/db mice; male db/db mice, ten days): 5% | insulin levels (db/db mice; male db/db mice, ten days, 6 h fast): did not significantly affect | HOMA-IR index (worsening of insulin resistance over the study) (db/db mice; male db/db mice, ten days): staunched | HOMA-β (db/db mice; male db/db mice, ten days): tended to be improved | effect on Foxo1 mRNA levels [2]: did not affect | cAMP/Dex-induced G6pc mRNA expression [2]: significantly suppressed | cAMP/Dex-induced Pck1 mRNA expression [2]: significantly suppressed | body weight ([4]; day 10 compared to day 0): trend toward reduced body weight | reduction in perigonadal fat pad weight ([4]; end of the study (day 11)): > 50% | glucose levels during PTT ([3]; LKO mice, 16 mg/kg/dose p.o.): failed to reduce glucose levels | IC50 (pCMV-Rluc): > 24 µM | IC50 (pGK-FFluc): > 10 µM | CL (Mouse PK; male ICR mice, IV 1 mg/kg): 22.7 mL/kg∗min | AUCinf (Mouse PK; male ICR mice, IV 1 mg/kg, plasma): 1.86 μM∗h | AUCinf (Mouse PK; male ICR mice, PO 10 mg/kg, plasma): 4.66 μM∗h | Vd (Mouse PK; [5]): 1.71 L/kg | half-life (Mouse PK; [5]): 73.8 min | bioavailability (Mouse PK; male, ICR, mouse, plasma, oral, 10 mg/kg): 25.5% | Cmax (Mouse PK; [6]): 1620 nM | Tmax (Mouse PK; [6]): 40.2 min

CN(CCOc1ccc(CC2SC(=O)NC2=O)cc1)c1ccccn1 (centres unmarked) [rosiglitazone, reference compound]
plasma TG (db/db mice; male db/db mice, 6-h-fasted): reduced plasma TG | ALT (db/db mice; male db/db mice): not affected | AST (db/db mice; male db/db mice): not affected | hepatic histology (H&E) (db/db mice; male db/db mice): exacerbated hepatic steatosis | glucose levels during ITT (db/db mice; male db/db mice): significantly reduced glucose levels | body weight (db/db mice; male db/db mice, rosiglitazone 10 mg/kg, ten days): weight gain | HOMA-IR index (worsening of insulin resistance over the study) (db/db mice; male db/db mice, ten days): staunched | HOMA-β (db/db mice; male db/db mice, ten days): tended to be improved

insulin
effect on Foxo1 mRNA levels [2]: did not affect | cAMP/Dex-induced G6pc mRNA expression [2]: significantly suppressed | cAMP/Dex-induced Pck1 mRNA expression [2]: significantly suppressed

B1: FGF21: Human recombinant FGF21 (Sino Biological), fibroblast growth factor 21 (protein, UniProt Q9NSA1 29-209, looked up)
Fibroblast growth factor 21: HPIPDSSPLLQFGGQVRQRYLYTDDAQQTEAHLEIREDGTVGGAADQSPESLLQLKALKPGVIQILGVKTSRFLCQRPDGALYGSLHFDPEACSFRELLLEDGYNVYQSEAHGLPLHLPGNKSPHRDPAPRGPARFLPLPGLPPALPEPPGILAPQPPDVGSSDPLSMVGPSQGRSPSYAS
plasma TG ([4]; 6-h fast): significantly reduced
